Measured values gathered from unrelated publications.
Each line is one published result; the experiments were not run side by side.

SMILES	system	conditions	endpoint	value
Cc1c(P(=S)(c2ccccc2)c2ccccc2)n2ccccc2[n+]1C/C=C/c1ccccc1	mouse, brain	intraperitoneal, 10 mg/kg	tissue/plasma ratio	0.33
N=c1c2c(-c3ccccc3)c(-c3ccccc3)n(Cc3ccccc3)c2ncn1[C@H]1CC[C@H](O)CC1	male cynomolgus monkey, plasma	oral, 1 mg/kg, single dose	Tmax	~15 h
O=C1[O][Pt]2([NH][C@@H]3CCCC[C@H]3[NH]2)[O]C1=O (relative stereo)	cynomolgus monkey, plasma	oral, 10 mg/kg	Tmax	2 h
COc1ccc(C[C@@H]2NC(=O)[C@H]([C@@H](C)O)NC(=O)[C@@H]3[C@@H]4CCN3C(=O)[C@@H]3Cc5cn(c6ccc(F)cc56)CCCCCCN(Cc5ccc(cc5)CCNC(=O)[C@]5(C)CCCN5C2=O)C(=O)CCC(=O)N[C@@H](C)C(=O)N[C@H](CNC(=O)CCCCC[N+](C)(C)C)C(=O)N[C@@H](Cc2cccc(c2)CNC(=O)CO4)C(=O)N3)cc1	human, plasma	oral, 200 mg, single dose, healthy volunteers	AUC(0-inf)	0.556 µM·h
CC(=C/C=C/C(C)=C/C(=O)O)/C=C1\CCCc2ccccc21	human, plasma	oral, 5 mg, single dose, fasted, healthy volunteers	AUC(0-inf)	193 ng·h/mL
C=C(C)[C@@H]1CC[C@]2(NCCN3CCS(=O)(=O)CC3)CC[C@]3(C)[C@H](CC[C@@H]4[C@@]5(C)CC=C(C6=CC[C@@](COc7ncccc7C#N)(C(=O)O)CC6)C(C)(C)[C@@H]5CC[C@]43C)[C@@H]12	human, plasma	oral, 100 mg, fed	AUC(0-inf)	43600 ng·h/mL
c1cc([C@H]2CC[C@]3(CC2)OO[C@]2(O3)C3CC4CC(C3)CC2C4)ccc1OCCN1CCOCC1	human, plasma	oral, 400 mg, patients	AUC(0-inf)	6450 ng·h/mL
N=C(N)NCCC[C@@H](NC(=O)[C@@H](N)Cc1ccccc1)C(=O)N[C@@H](Cc1ccccc1)C(=O)N[C@@H](CCCCN)C(N)=O	human, plasma	subcutaneous, 5 mg, patients	AUC(0-t)	861 ng·h/mL
